Assay results taken from publication PMC7693203 (Epilepsia, 2020).
Read-outs that look alike come from different tables or passages of the source. Marks after values point to notes of the source that are not given here.

Legend:
CYP3A4 [1] = target: T1, CYP3A4 (Homo sapiens, UniProt P08684); details: result in words, cited from earlier work
[2] = cited from earlier work; for Abdominal pain / Chromaturia / Diarrhea / Fatigue / Flatulence / Headache / Hepatic enzyme increased / Nausea / Somnolence: healthy volunteers
CYP3A4/2C19 = assay: clinical; details: human, in vivo, 750 mg
[3] = not given; remark: listed apart in the source
[4] = cited from earlier work
[5] = not given; remark: listed apart in the source
CYP3A4 [6] = target: T1, CYP3A4; assay: clinical; details: in vivo, 750 mg
[7] = Other safety parameters for all six trials; format: in vivo, human; details: result in words
How it was run: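 Safety was assessed in open-label, fixed-sequence phase 1 trials in healthy volunteers and in randomized, double-blind, placebo-controlled phase 2 trials in epilepsy patients. Assessments covered treatment-emergent adverse events, clinical laboratory evaluations, vital signs, 12-lead ECGs, physical examinations and the C-SSRS questionnaire. The safety population comprised subjects given at least one dose. In CYP3A4 trials, volunteers also needed at least one postdose assessment.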

CYP2C19 [8] = target: T2, CYP2C19 (Homo sapiens, UniProt P33261); details: human liver microsomes; result in words; cited from earlier work
UGT2B7 = details: in vitro; result in words; cited from earlier work
UGT1A9 = details: in vitro; result in words; cited from earlier work
CYP2C19 [9] = target: T2, CYP2C19; assay: clinical; details: in vivo, 750 mg
[10] = cited from earlier work; remark: listed apart in the source
CYP2C19 [11] = target: T2, CYP2C19
[12] = trial 17075, healthy volunteers, N = 32
[13] = trial 1543, healthy volunteers, N = 77
[14] = trial 1543 groups 1 + 2 (DDI CLB), n = 27
[15] = trial 1543 groups 3 + 4 (DDI STP), n = 24
[16] = trial 1543 groups 5 + 6 (DDI VPA), n = 26
[17] = trial 17074, healthy volunteers, N = 16
[18] = trial 1428, patients with epilepsy, N = 16
[19] = trial 1428, patients with epilepsy, N = 20
[20] = trial 17028, healthy volunteers, N = 16
[21] = trial 1447, patients with epilepsy, N = 28
[22] = trial 1447, patients with epilepsy, N = 34

T2 sequence (P33261 whole entry): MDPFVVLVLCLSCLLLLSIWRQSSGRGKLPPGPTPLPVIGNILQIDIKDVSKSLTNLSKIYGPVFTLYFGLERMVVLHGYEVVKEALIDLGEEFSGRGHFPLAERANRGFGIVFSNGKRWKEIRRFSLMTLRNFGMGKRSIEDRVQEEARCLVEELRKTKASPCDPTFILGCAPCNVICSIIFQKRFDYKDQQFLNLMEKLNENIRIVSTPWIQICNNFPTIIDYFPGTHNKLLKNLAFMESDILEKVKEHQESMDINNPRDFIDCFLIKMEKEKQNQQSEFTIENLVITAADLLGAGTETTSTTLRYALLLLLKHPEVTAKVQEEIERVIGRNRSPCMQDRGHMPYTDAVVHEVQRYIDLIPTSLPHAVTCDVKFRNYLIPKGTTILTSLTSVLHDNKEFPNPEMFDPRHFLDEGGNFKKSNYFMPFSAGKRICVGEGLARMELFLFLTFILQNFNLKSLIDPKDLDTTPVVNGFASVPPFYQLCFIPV
T1 sequence (P08684 whole entry): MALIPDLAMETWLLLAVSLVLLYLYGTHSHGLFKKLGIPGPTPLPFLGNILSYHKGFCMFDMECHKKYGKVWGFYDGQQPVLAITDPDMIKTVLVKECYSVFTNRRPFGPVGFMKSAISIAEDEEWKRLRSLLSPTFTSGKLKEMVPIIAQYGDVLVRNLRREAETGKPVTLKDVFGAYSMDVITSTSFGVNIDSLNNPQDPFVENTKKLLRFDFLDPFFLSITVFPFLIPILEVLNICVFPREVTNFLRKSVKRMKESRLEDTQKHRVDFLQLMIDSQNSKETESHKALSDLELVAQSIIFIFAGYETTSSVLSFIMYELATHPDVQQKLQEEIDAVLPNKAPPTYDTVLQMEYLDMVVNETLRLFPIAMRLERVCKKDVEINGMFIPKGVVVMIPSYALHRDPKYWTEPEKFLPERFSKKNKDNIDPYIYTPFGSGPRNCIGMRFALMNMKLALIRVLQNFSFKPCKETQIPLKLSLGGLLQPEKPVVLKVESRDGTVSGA

Question: Which results are given for C=C(C)[C@@H]1CCC(C)=C[C@H]1c1c(O)cc(CCCCC)cc1O [CBD, cannabidiol]?
Answer: inhibition of CYP3A4 (CYP3A4 [1]; human liver microsomes): potently inhibits; inhibition of CYP3A4 (CYP3A4 [1]; in vitro data): potent inhibitor; AEs leading to withdrawal [12]: 0 (0) n (%); Abdominal pain [12]: 2 (6) n (%); Chromaturia [12]: 0 (0) n (%); Death [12]: 0 (0) n (%); Diarrhea [12]: 3 (9) n (%); Fatigue [12]: 2 (6) n (%); Flatulence [12]: 0 (0) n (%); Headache [12]: 6 (19) n (%); Hepatic enzyme increased [12]: 0 (0) ^c n (%); Nausea [12]: 2 (6) n (%); Patient with at least 1 AE [12]: 20 (63) n (%); Serious AEs [12]: 0 (0) n (%); Severe AEs [12]: 0 (0) n (%); Somnolence [12]: 3 (9) n (%); healthy volunteers reporting AEs (trial 17075, overall, 32 subjects, CBD as two single doses): 63%; healthy volunteers reporting AEs (trial 17075 FLU arm, overall, of 16): 44%; healthy volunteers reporting AEs (trial 17075 ITC arm, overall, of 16): 81%; AEs leading to withdrawal [2, 13]: 6 (8) n (%); Death [2, 13]: 0 (0) n (%); Patient with at least 1 AE [2, 13]: 72 (94) n (%); Serious AEs [2, 13]: 0 (0) n (%); Severe AEs [2, 13]: 2 (3) n (%); subjects who experienced an AE of rash ([2]; trial 1543, of 77, early in the trial): 12%; healthy volunteers who experienced an AE ([2]; trial 1543, of 77): 94%; elevations in transaminase levels as AEs or laboratory evaluations ([2]; trial 1543, result in words): no reports; Abdominal pain [2, 14]: 7 (26) n (%); Chromaturia [2, 14]: 0 (0) n (%); Diarrhea [2, 14]: 7 (26) n (%); Fatigue [2, 14]: 14 (52) n (%); Flatulence [2, 14]: 0 (0) n (%); Headache [2, 14]: 13 (48) n (%); Hepatic enzyme increased [2, 14]: 0 (0) n (%); Nausea [2, 14]: 8 (30) n (%); Somnolence [2, 14]: 5 (19) n (%); Abdominal pain [2, 15]: 7 (29) n (%); Chromaturia [2, 15]: 0 (0) n (%); Diarrhea [2, 15]: 13 (54) n (%); Fatigue [2, 15]: 8 (33) n (%); Flatulence [2, 15]: 6 (25) n (%); Headache [2, 15]: 9 (38) n (%); Hepatic enzyme increased [2, 15]: 0 (0) n (%); Nausea [2, 15]: 6 (25) n (%); Somnolence [2, 15]: 8 (33) n (%); Abdominal pain [2, 16]: 7 (27) n (%); Chromaturia [2, 16]: 0 (0) n (%); Diarrhea [2, 16]: 15 (58) n (%); Fatigue [2, 16]: 14 (54) n (%); Flatulence [2, 16]: 1 (4) n (%); Headache [2, 16]: 8 (31) n (%); Hepatic enzyme increased [2, 16]: 0 (0) n (%); Nausea [2, 16]: 8 (31) n (%); Somnolence [2, 16]: 7 (27) n (%); half-life (CYP3A4/2C19): 32.5 h; AEs leading to withdrawal [3, 17]: 0 (0) n (%); Abdominal pain [3, 17]: 0 (0) n (%); Death [3, 17]: 0 (0) n (%); Diarrhea [3, 17]: 3 (19) n (%); Fatigue [3, 17]: 0 (0) n (%); Flatulence [3, 17]: 0 (0) n (%); Headache [3, 17]: 2 (13) n (%); Hepatic enzyme increased [3, 17]: 0 (0) n (%); Nausea [3, 17]: 4 (25) n (%); Patient with at least 1 AE [3, 17]: 16 (100) n (%); Serious AEs [3, 17]: 0 (0) n (%); Severe AEs [3, 17]: 0 (0) n (%); Somnolence [3, 17]: 4 (25) n (%); Chromaturia ([3]; trial 17074, healthy volunteers, N = 16, rifampicin coadministered): 13 (81) n (%); healthy volunteers reporting AEs ([3]; trial 17074, overall, 16 subjects, CBD as two single doses): 100%; healthy volunteers reporting AEs ([3]; trial 17074, after CBD alone, during RIF treatment, or after CBD and RIF, of 16): 44%; elevations in transaminase levels as AEs or laboratory evaluations ([3]; trial 17074, result in words): no reports; patients with epilepsy reporting AEs ([4]; trial 1428, of 20): 75%; Abdominal pain [4, 18]: 1 (6) n (%); Chromaturia [4, 18]: 0 (0) n (%); Diarrhea [4, 18]: 6 (38) n (%); Fatigue [4, 18]: 1 (6) n (%); Flatulence [4, 18]: 0 (0) n (%); Headache [4, 18]: 1 (6) n (%); Hepatic enzyme increased [4, 18]: 0 (0) ^d n (%); Nausea [4, 18]: 3 (19) n (%); Somnolence [4, 18]: 2 (13) n (%); AEs leading to withdrawal [4, 19]: 1 (5) n (%); Death [4, 19]: 0 (0) n (%); Patient with at least 1 AE [4, 19]: 15 (75) n (%); Serious AEs [4, 19]: 1 (5) n (%); Severe AEs [4, 19]: 1 (5) n (%); elevation in AST levels observed ([5]; trial 17028): four; elevations in alanine aminotransferase levels observed ([5]; trial 17028): three; AEs leading to withdrawal [5, 20]: 2 (13) n (%); Abdominal pain [5, 20]: 2 (13) n (%); Chromaturia [5, 20]: 0 (0) n (%); Death [5, 20]: 0 (0) n (%); Diarrhea [5, 20]: 6 (38) n (%); Fatigue [5, 20]: 3 (19) n (%); Flatulence [5, 20]: 0 (0) n (%); Headache [5, 20]: 4 (25) n (%); Hepatic enzyme increased [5, 20]: 4 (25) n (%); Nausea [5, 20]: 2 (13) n (%); Patient with at least 1 AE [5, 20]: 15 (94) n (%); Serious AEs [5, 20]: 0 (0) n (%); Severe AEs [5, 20]: 0 (0) n (%); Somnolence [5, 20]: 5 (31) n (%); healthy volunteers with elevations in transaminase levels reported as AEs ([5]; trial 17028, of 16): 25%; healthy volunteers reporting AEs ([5]; trial 17028, of 16, CBD as multiple doses): 94%; half-life (CYP3A4 [6]): 56.8 h; instances that met Hy’s law criteria for potential drug‐induced liver injury [7]: no instances; suicidal ideation or behavior by C‐SSRS [7]: No suicidal ideation or behavior; inhibition of CYP2C19 (CYP2C19 [8]): potently inhibits; inhibition of UGT2B7 (UGT2B7): potently inhibits; inhibition of UGT1A9 (UGT1A9): potently inhibits; half-life (CYP2C19 [9]): 51.2 h; patients with epilepsy reporting AEs ([10]; trial 1447, of 34): 68%; Abdominal pain [10, 21]: 0 (0) n (%); Chromaturia [10, 21]: 0 (0) n (%); Diarrhea [10, 21]: 16 (57) n (%); Fatigue [10, 21]: 3 (11) n (%); Flatulence [10, 21]: 0 (0) n (%); Headache [10, 21]: 0 (0) n (%); Hepatic enzyme increased [10, 21]: 0 (0) ^e n (%); Nausea [10, 21]: 4 (14) n (%); Somnolence [10, 21]: 1 (4) n (%); AEs leading to withdrawal [10, 22]: 2 (6) n (%); Death [10, 22]: 0 (0) n (%); Patient with at least 1 AE [10, 22]: 23 (68) n (%); Serious AEs [10, 22]: 2 (6) n (%); Severe AEs [10, 22]: 1 (3) n (%); elevations in transaminase levels reported as AEs ([10]; trial 1447): three; clearance with concomitant FLU (CYP2C19 [11]; result in words): not affected; t ½ with concomitant FLU (CYP2C19 [11]; result in words): not affected; increase in AUCtau with concomitant steady‐state FLU (CYP2C19 [11]; single dose of CBD): 21%; increase in C max with concomitant steady‐state FLU (CYP2C19 [11]; single dose of CBD): 24%
